# Laboratory results as given in PubChem BioAssay.
# Activity calls are given as the source filed them.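 Rule for the calls, unless noted: active = inhibition above 20% together with a positive visual image hit; inconclusive = visual image hit but inhibition not above 20%; inactive = no visual image hit.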
# Experiments:
# [1] = inhibitors of TNFa-induced NFkB p65 translocation, primary screen, imaging, HUVEC, MLSMR starter and 10KST1 sets (AID 438); settings: HUVEC TNFa-induced p65 nuclear translocation; cell count: measured here: nuclei count (cytotoxicity indicator), at 2.08 µM; inhibition: at 2 µM, stronger effect = higher value, 0% TNFa-plus-vehicle, 100% no-TNFa wells;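 note: compound added about 3h40 before a 20 min TNFalpha stimulation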;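 for inhibition: signal is the nuclear over cytoplasmic p65 intensity ratio per well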
# [2] = inhibitors of mutant huntingtin aggregation, primary screen, imaging, exon1htt(103Q)mCFP cells, high-content imaging (AID 483;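 active = visual image review flags a hit and inhibition of aggregation exceeds 20%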;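 note: compound exposure lasted 3 days before fixation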;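 for nuclei count: percent of the per-plate median nuclei count of sample wells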); settings: exon1htt(103Q)mCFP cell line, aggregate imaging, at 2 µM; inhibition of aggregation: stronger effect = higher value; nuclei count: measured here: cell count, toxicity
# [3] = inhibitors of E-selectin induction by TNFa, primary screen, imaging, HUVEC, immunofluorescence, MLSMR starter and 10KST1 sets (AID 487;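 active = visually confirmed hit in the image check and inhibition above 20%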;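 for inhibition: signal is fraction of cell area covered by stained E-selectin grains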;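 for nuclei count: 100% = median nuclei count of all wells on the same plate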); settings: HUVEC TNFalpha-induced E-selectin immunofluorescence imaging, at 2 µM; inhibition: stronger effect = higher value; nuclei count: measured here: cell number, toxicity
# [4] = molecular target: Voltage-gated potassium channel subunit beta-2 (Rattus norvegicus) (UniProt P62483); experiment: KvBeta enzyme negative modulators, primary screen, biochemical, NADPH fluorescence (AID 622;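 active = fluorescence slope higher than the sample average by over 3 SD, cut at about -0.22 in these data, passing the limit was not always enough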;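 note: slope of raw intensity against log time taken from 70 to 1610 s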); settings: recombinant KvBeta, 4-cyanobenzaldehyde reduction, at 10 µM, stronger effect = higher value
# [5] = molecular target: Voltage-gated potassium channel subunit beta-2 (Rattus norvegicus) (UniProt P62483); experiment: KvBeta positive modulators, primary screen, biochemical, NADPH fluorescence (AID 623;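 active = NADPH fluorescence slope more negative than the mean of all samples by about 3 SD, 99.7% confidence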;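 note: fluorescence intensity change per second fitted from 20 to 320 s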); settings: Recombinant KvBeta, NADPH fluorescence decrease slope, 10 min; at 10 µM; stronger effect = lower value
# [6] = molecular target: Muscarinic acetylcholine receptor M4 (Homo sapiens) (UniProt P08173); experiment: compounds altering M4/GIRK thallium flux, either direction, primary screen, M4 allosteric agonist project, cell-based, HEK293 M4/GIRK, BTC-AM (AID 625;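 active = fluorescence slope after compound addition differing from the mean of all tested samples at 99.7% confidence, mostly higher but some lower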;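 note: thallium influx through GIRK channels coupled to M4 in HEK293 cells with BTC-AM dye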); settings: at 10 µM, actives lie on both sides
# Procedure, shortened: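 Material: M4/GIRK1/GIRK2 stable HEK293 cell line. Medium: pH 7.3 thallium assay buffer. Dosing: single compound concentration, 10 µM final. Schedule: 1 h dye loading, 2 min kinetic read. Measured by: kinetic fluorescence with BTC-AM dye. Read-out: post-addition slope, 15–24 s, of baseline-normalized fluorescence. Benchmarks: carbachol and DMSO controls.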
# [7] = inhibitors of Sendai virus-induced IRF3 signaling, primary screen, TLR/RLR signaling modifier project, cell-based, Sendai virus stimulus, luciferase, 10K MLSCN set (AID 602276;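 active = inhibition at or above 50% at 10 µM; inactive = inhibition below 50%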;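 note: firefly luciferase from ISG56 promoter only with Renilla not read in this screen; 0% = Sendai virus plus DMSO and 100% = medium plus DMSO without virus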); settings: HEK293 RL24 IRF3 luciferase reporter, at 10 µM, stronger effect = higher value
# [8] = inhibitors of poly I:C-induced TLR3 signaling, primary screen, cell-based, poly I:C stimulus, luciferase, 10K MLSCN set (AID 602277;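 active = inhibition of the reporter signal at or above 50%; inactive = inhibition below 50%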); settings: HEK293-TLR3 RL24 IRF3 luciferase reporter, at 10 µM, stronger effect = higher value
# Sequence of Muscarinic acetylcholine receptor M4 (Homo sapiens) (P08173 whole entry, looked up): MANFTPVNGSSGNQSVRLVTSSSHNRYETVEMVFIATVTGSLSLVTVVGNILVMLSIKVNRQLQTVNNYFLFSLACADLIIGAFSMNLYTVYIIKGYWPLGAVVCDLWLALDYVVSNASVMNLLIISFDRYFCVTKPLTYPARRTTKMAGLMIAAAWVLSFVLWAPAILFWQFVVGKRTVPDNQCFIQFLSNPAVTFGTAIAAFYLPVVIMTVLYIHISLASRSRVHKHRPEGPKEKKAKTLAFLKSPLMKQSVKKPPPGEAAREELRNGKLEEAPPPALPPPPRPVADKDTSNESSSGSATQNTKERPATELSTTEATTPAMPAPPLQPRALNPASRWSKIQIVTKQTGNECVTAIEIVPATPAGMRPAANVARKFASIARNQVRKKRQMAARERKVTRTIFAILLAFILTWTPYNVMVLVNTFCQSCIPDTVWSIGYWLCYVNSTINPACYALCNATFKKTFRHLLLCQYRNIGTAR
# Sequence of Voltage-gated potassium channel subunit beta-2 (Rattus norvegicus) (P62483 whole entry, looked up): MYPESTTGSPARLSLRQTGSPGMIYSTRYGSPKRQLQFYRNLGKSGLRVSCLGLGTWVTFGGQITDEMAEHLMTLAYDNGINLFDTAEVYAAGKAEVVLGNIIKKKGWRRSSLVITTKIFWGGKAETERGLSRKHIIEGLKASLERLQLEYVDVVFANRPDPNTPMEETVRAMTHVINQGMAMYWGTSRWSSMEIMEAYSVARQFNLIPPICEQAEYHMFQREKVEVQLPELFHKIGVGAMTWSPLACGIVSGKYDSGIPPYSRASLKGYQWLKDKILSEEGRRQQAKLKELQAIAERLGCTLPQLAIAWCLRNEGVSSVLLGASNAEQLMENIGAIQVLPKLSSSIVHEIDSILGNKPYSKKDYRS
SMILES,cell count [1],inhibition [1],inhibition of aggregation [2],nuclei count [2] [%],inhibition [3],nuclei count [3] [%],fluorescence slope [4],NADPH fluorescence slope [5],fluorescence slope [6],inhibition [7],inhibition [8]
Cc1ccc(-c2nc(-c3cccnc3)no2)c(C)c1,357,4.2% (inactive),-8% (inactive),107,-54.5% (inactive),105,-0.571 (inactive),-3.5e-05 (inactive),0.00802 (inactive),-33.6% (inactive),-111% (inactive)
Cc1n[nH]c(C)c1S(=O)(=O)Nc1ccc2c(c1)OCCO2,328,8.9% (inactive),29.5% (inactive),91.5,10.4% (inactive),84.4,-0.469 (inactive),4.4e-05 (inactive),0.0057 (inactive),26.7% (inactive),33.7% (inactive)
COc1ccc(-n2c(SCC(=O)Nc3ccc(C(=O)O)cc3)nnc2-c2cccs2)cc1,443,2.8% (inactive),-7.1% (inactive),91.6,-43.4% (inactive),150,-0.451 (inactive),-0.000238 (inactive),0.00524 (inactive),0.267% (inactive),6.83% (inactive)
O=C(CCCCCn1c(SCc2ccncc2)nc2ccccc2c1=O)NCc1ccco1,458,-10.3% (inactive),-29.8% (inactive),109,-25.1% (inactive),94.5,-0.498 (inactive),-1.1e-05 (inactive),0.00498 (inactive),8.7% (inactive),15.5% (inactive)
Cc1ccc(CNC(=O)CCCn2c(=O)c3ccccc3n(CC(=O)NCc3ccco3)c2=O)cc1,451,-11.1% (inactive),-4% (inactive),114,-76.5% (inactive),97.1,-0.509 (inactive),-0.000209 (inactive),0.00296 (inactive),-6.73% (inactive),-15.2% (inactive)
Cc1ccc2nsnc2c1S(=O)(=O)N1CCN(Cc2ccc3c(c2)OCO3)CC1,486,-13.1% (inactive),-11.5% (inactive),108,-9.8% (inactive),83.9,-0.468 (inactive),-4.9e-05 (inactive),0.00415 (inactive),12.5% (inactive),27.7% (inactive)
Cc1cc(C(=O)N2CCN(C(c3ccccc3)c3ccccc3)CC2)no1,303,-17.6% (inactive),32.7% (inactive),73.4,-17.5% (inactive),84.1,-0.433 (inactive),-5.3e-05 (inactive),0.00719 (inactive),14.8% (inactive),12.2% (inactive)
Cc1noc(C)c1COc1cccc(C(=O)Oc2ccc3c(c2)OCO3)c1,329,-9.6% (inactive),4.3% (inactive),80.2,1.2% (inactive),100,-0.567 (inactive),-2.5e-05 (inactive),0.00685 (inactive),8.11% (inactive),15.8% (inactive)
Cc1cc2c(=O)n(CC(=O)N3CCN(c4ccccc4)CC3)cnc2s1,632,-22.3% (inactive),0.5% (inactive),105,2.7% (inactive),94.9,-0.595 (inactive),1.9e-06 (inactive),0.0045 (inactive),7.52% (inactive),14.5% (inactive)
COc1ccc(S(=O)(=O)NC2CCCCC2)c(C)c1C,426,8.4% (inactive),-3% (inactive),101,65.4% (inactive),108,-0.557 (inactive),1.8e-05 (inactive),0.00523 (inactive),20.3% (inactive),26.9% (inactive)
CCCn1c2ccccc2c2nnc(SCC(=O)OCC)nc21,412,-1.5% (inactive),-3% (inactive),124,14.6% (inactive),104,-0.536 (inactive),-7.3e-05 (inactive),0.00386 (inactive),17.9% (inactive),25% (inactive)
O=C(CSc1nnnn1-c1ccccc1)Nc1nsc(-c2ccc(Cl)cc2)n1,449,-4.1% (inactive),17.3% (inactive),95.1,59.2% (inactive),130,-0.561 (inactive),-3.3e-05 (inactive),0.00729 (inactive),15.4% (inactive),15.1% (inactive)
Cc1cc(C)c2nc(N)sc2c1,615,6.3% (inactive),31.1% (inactive),67.2,16% (inactive),107,-0.281 (inactive),-1.5e-05 (inactive),0.00618 (inactive),-28.1% (inactive),-46.7% (inactive)
CCOC(=O)CN(C)Cc1c[nH]c2ccccc12,442,-2.2% (inactive),-15.3% (inactive),93.9,17.6% (inactive),78.5,-0.426 (inactive),-4.3e-05 (inactive),0.00441 (inactive),27.3% (inactive),36.9% (inactive)
CC(C)Cn1cc(C(=O)NCC2CCCO2)c2c3ccccc3n(C)c2c1=O (stereo not drawn),267,11.4% (inactive),3.2% (inactive),79.8,-24.4% (inactive),107,-0.523 (inactive),-3.1e-05 (inactive),0.00592 (inactive),13.7% (inactive),18.7% (inactive)
CN(CCCC(=O)Nc1ccncc1)S(=O)(=O)c1ccc(Cl)cc1,573,-5.7% (inactive),-13.4% (inactive),106,-18.9% (inactive),127,-0.584 (inactive),2.2e-07 (inactive),0.00791 (inactive),-14.2% (inactive),-29.3% (inactive)
CN(C)c1nc(N)nc(CSc2nnnn2-c2cccc3ccccc23)n1,627,-10.4% (inactive),27.3% (inactive),71.9,-69.3% (inactive),103,-0.463 (inactive),-3.9e-05 (inactive),0.00537 (inactive),18.6% (inactive),14.8% (inactive)
O=C(NC1(C(F)(F)F)NC(=O)N(Cc2ccco2)C1=O)c1cccnc1 (stereo not drawn),495,1.8% (inactive),1.2% (inactive),104,-26.5% (inactive),122,-0.461 (inactive),-8.5e-05 (inactive),0.00405 (inactive),9.43% (inactive),12.8% (inactive)
COc1ccc(N2C(=O)CC(N3CCN(S(=O)(=O)c4c(F)cccc4F)CC3)C2=O)cc1OC (stereo not drawn),418,-6.6% (inactive),1% (inactive),99.7,-20.1% (inactive),112,-0.572 (inactive),-1.2e-05 (inactive),0.00422 (inactive),9.5% (inactive),12.6% (inactive)
Cc1ccc(C2C(C#N)=C(N)Oc3cc4c(cc32)OCO4)cc1 (stereo not drawn),373,-5.8% (inactive),32.6% (inactive),69.9,22.1% (inactive),104,-0.541 (inactive),-3.6e-05 (inactive),0.00467 (inactive),24.6% (inactive),45.5% (inactive)
O=C(CCSc1ccccc1)N1CCN(C(=O)c2ccco2)CC1,462,-11.1% (inactive),2% (inactive),102,-29.7% (inactive),97.1,-0.603 (inactive),-3.1e-05 (inactive),0.0052 (inactive),-23.3% (inactive),-56% (inactive)
COC(=O)Cc1c(C)nc2nc(-c3ccccc3)[nH]n2c1=O,615,1.9% (inactive),18.9% (inactive),68,-15.7% (inactive),97.2,-0.474 (inactive),-9.1e-06 (inactive),0.00459 (inactive),0.882% (inactive),6.76% (inactive)
C=CCOc1cccc(C2/C(=C(\O)c3ccc(F)cc3)C(=O)C(=O)N2CCN(C)C)c1 (stereo not drawn),699,-12.1% (inactive),20.1% (inactive),82.8,33.3% (inactive),99.1,-0.493 (inactive),-0.000177 (inactive),0.00287 (inactive),8.26% (inactive),15.2% (inactive)
O=C(c1ccco1)N1CCN(C(=O)C2CCN(S(=O)(=O)c3cccc4nsnc34)CC2)CC1,549,9.4% (inactive),5.1% (inactive),104,8.2% (inactive),96.4,-0.468 (inactive),0.000197 (inactive),0.00637 (inactive),8.36% (inactive),18.1% (inactive)
CCOC(=O)N1CCN(c2cc(=O)n(-c3ccc(OCC)cc3)c(=O)[nH]2)CC1,551,-10% (inactive),9.3% (inactive),109,-26.9% (inactive),112,-0.431 (inactive),0.0001 (inactive),0.00574 (inactive),3.3% (inactive),10.8% (inactive)
Cc1cc(NC(=O)CN2CCC(O)(c3cccc(F)c3)CC2)no1,584,-53.1% (inactive),0.2% (inactive),103,-107% (inactive),117,-0.283 (inactive),-1.6e-05 (inactive),0.00664 (inactive),-0.229% (inactive),20.2% (inactive)
CCNC(=O)c1ccc(NS(=O)(=O)c2ccccc2)cc1,340,-4.8% (inactive),16% (inactive),123,-44.8% (inactive),102,-0.551 (inactive),-0.000105 (inactive),0.00291 (inactive),13.3% (inactive),12.4% (inactive)
COc1cc(NC(=O)Cc2nn(C)c(=O)c3ccccc23)cc(OC)c1,693,-14.8% (inactive),-21.4% (inactive),106,-39% (inactive),108,-0.585 (inactive),-4.8e-05 (inactive),0.00514 (inactive),-12.7% (inactive),-56.4% (inactive)
